According to ChEMBL document CHEMBL1157336, “Bisabolane sesquiterpenes from the roots of Ligularia cymbulifera” (2006):

How the values were obtained:
Assay type in all cases: functional
[1] = system: Staphylococcus aureus; assay: Antibacterial activity against Staphylococcus aureus ATCC 25923 after 24 hrs by broth microdilution assay; settings: ATCC 25923, 24 h
Method in brief: (§1)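 Broth microdilution MIC in Mueller-Hinton broth; serial doubling dilutions over 0.0024-1.25 mg/mL. Overnight broth cultures, inoculum adjusted to 2 × 10^6 cfu/mL final per well. Incubated at 37 °C for 24 h. MIC read as the lowest concentration without visible growth (no turbidity). Duplicate wells, repeated twice; levofloxacin as positive control.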

[2] = system: Escherichia coli; assay: Antibacterial activity against Escherichia coli ATCC 25922 after 24 hrs by broth microdilution assay; settings: ATCC 25922, 24 h; method in brief: as §1
[3] = system: Staphylococcus aureus; assay: Antibacterial activity against methicillin-resistant Staphylococcus aureus isolate after 24 hrs by broth microdilution assay
Method in brief: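 Clinical MRSA isolate; broth microdilution in Mueller-Hinton broth, twofold serial dilutions over 0.0024-1.25 mg/mL, final inoculum 2 × 10^6 cfu/mL from overnight broth culture; 37 °C, 24 h. MIC taken as lowest concentration without visible turbidity. Duplicate wells, repeated twice; levofloxacin positive control.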

[4] = system: Candida albicans; assay: Antifungal activity against Candida albicans after 48 hrs by broth microdilution assay
Method in brief: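 Yeast tested by broth microdilution in Mueller-Hinton broth; samples serially doubled over 0.0024-1.25 mg/mL. Inoculum from overnight broth culture, final 2 × 10^6 cfu/mL per well. Plates held at 30 °C for 48 h. MIC taken as the lowest concentration showing no turbidity. Duplicate, repeated twice; fluconazole positive control.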

Measured: MIC

C=C(C(CC(O)C(C)(C)O)OC(=O)/C(C)=C\C)[C@H]1C[C@H]2O[C@@]2(C)C(=O)[C@@H]1OC(=O)/C(C)=C\C (some centres not stated)
> 62.5 µg/mL: [1] | [2] | [3] | [4]

C=C(C(CC1OC1(C)C)OC(=O)/C(C)=C\C)[C@H]1C[C@H]2O[C@@]2(C)[C@H](OC(=O)/C(C)=C\C)[C@@H]1O (some centres not stated)
> 62.5 µg/mL: [1] | [2] | [3] | [4]

C=C(C(CC1OC1(C)C)OC(=O)/C(C)=C\C)[C@H]1C[C@H](OC(=O)/C(C)=C\C)[C@@](C)(O)[C@@H](OC(=O)/C(C)=C\C)[C@H]1O (some centres not stated)
> 62.5 µg/mL: [1] | [2] | [3] | [4]

C=C(C(CC1OC1(C)C)OC(=O)/C(C)=C\C)[C@H]1C[C@H]2O[C@@]2(C)[C@@H](OC(=O)/C(C)=C\C)[C@H]1OC(=O)/C(C)=C\C (some centres not stated)
> 62.5 µg/mL: [1] | [2] | [3] | [4]

C=C(C(CC1OC1(C)C)OC(=O)/C(C)=C\C)[C@H]1C[C@@H]2O[C@]2(C)[C@@H](OC(=O)/C(C)=C\C)[C@@H]1O (some centres not stated)
> 62.5 µg/mL: [1] | [2] | [3] | [4]

C=C(C(CC1OC1(C)C)OC(=O)/C(C)=C\C)[C@H]1C[C@H]2O[C@@]2(C)C[C@H]1OC(=O)/C(C)=C\C (some centres not stated)
> 62.5 µg/mL: [1] | [2] | [3] | [4]

C=C(C(CC(O)C(C)(C)O)OC(=O)/C(C)=C\C)[C@H]1C[C@H]2O[C@@]2(C)[C@@H](O)[C@H]1OC(=O)/C(C)=C\C (some centres not stated)
> 62.5 µg/mL: [1] | [2] | [3] | [4]

C=C(C(CC1OC1(C)C)OC(=O)/C(C)=C\C)[C@H]1C[C@H](Cl)[C@@](C)(O)[C@@H](O)[C@H]1OC(=O)/C(C)=C\C (some centres not stated)
> 62.5 µg/mL: [1] | [2] | [3] | [4]
